Measurements pooled from the literature.
Compare with care: the assays were run in different laboratories.
Target: Sodium-dependent noradrenaline transporter (SLC6A2, Homo sapiens, UniProt P23975)

CCN(Cc1ccccc1C(F)(F)F)C(=O)C1CCN(S(=O)(=O)c2ccc3[nH]ncc3c2)CC1
inhibition (ligand displacement, radioligand; 10 µM): 20%

N#Cc1cc(Cn2c(N3CCCC3)nc3ccccc32)ccc1F
inhibition (ligand displacement; 10 µM): 39.4%

Ic1cccc2cnccc12
inhibition (ligand displacement, radioligand; 10 µM): 44%

CN1CCN(CCCOc2ccc(=O)n(-c3ccc(Cl)c(Cl)c3)n2)CC1
inhibition (ligand displacement; 1 µM): 14.4%

O[C@@H]1[C@H](O)[C@@H]2C[C@@H]2[C@H]1n1cnc2c(NCCc3ccccc3)nc(C#Cc3ccccc3Cl)nc21
inhibition (ligand displacement, radioligand; 10 µM): 24%

Fc1ccc(C(c2ccc(F)cc2)c2nnnn2CCCCN2CCC(c3ccccc3)CC2)cc1
inhibition (transporter uptake, inhibitor; HEK293; 1 µM): 64.4%

O=C(c1ccc(Cl)cc1)N(Cc1ccccc1)C1CCCCC1
inhibition (cell-free assay; 10 µM): 14.9%

O=C(Nc1ccc(S(=O)(=O)N2CCC(Cl)CC2)cc1)c1ccc([N+](=O)[O-])o1
inhibition (ligand displacement, radioligand; 10 µM): 28%

Clc1ccc(C(c2ccccc2)c2nnnn2CCCCN2CCC(CCc3ccccc3)CC2)cc1 (stereo not drawn)
inhibition (transporter uptake, inhibitor; HEK293; 1 µM): 72.4%

CCN(CC)c1ccc(C2Nc3ccc(C(=O)c4ccccc4)cc3NC3=C2C(=O)CC(C)(C)C3)cc1 (stereo not drawn)
inhibition (ligand displacement, radioligand; 10 µM): 51%

Clc1ccc(C(c2ccc(Cl)cc2)c2nnnn2CCCN2CCC(CCCc3ccccc3)CC2)cc1
inhibition (transporter uptake, inhibitor; HEK293; 1 µM): 10.8%

O[C@@H]1[C@H](O)[C@@H]2C[C@@H]2[C@H]1n1cnc2c(NCc3cccc(Cl)c3)nc(C#Cc3ccc(F)c(F)c3)nc21
inhibition (ligand displacement, radioligand; 10 µM): 51%
